Measurements published in ChEMBL document CHEMBL4184148 (Bioorg Med Chem Lett, 2017).

Tests used:
[1] = molecular target: Casein kinase I isoform epsilon (Homo sapiens) (UniProt P49674); experiment: Binding affinity to wild-type human full length CSNK1E (M1 to K416 residues) expressed in Escherichia coli BL21 at 1 uM by Kinomescan method relative to control
Procedure, shortened: (§1)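 Run as one kinome-wide competition binding panel with each compound at a single fixed concentration. Results were plotted as a kinome-wide selectivity map.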

[2] = molecular target: Uncharacterized serine/threonine-protein kinase SBK3 (Homo sapiens) (UniProt P0C264); experiment: Binding affinity to wild-type human partial length SgK110 (L22 to R329 residues) expressed in Escherichia coli BL21 at 1 uM by Kinomescan method relative to control
[3] = tested on: Receptor-type tyrosine-protein kinase FLT3 (Homo sapiens), P36888 [UNDEFINED MUTATION]; experiment: Binding affinity to human partial length FLT3 ITD/F691L double mutant expressed in Escherichia coli BL21 at 1 uM by Kinomescan method relative to control
[4] = molecular target: Homeodomain-interacting protein kinase 4 (Homo sapiens) (UniProt Q8NE63); experiment: Binding affinity to wild-type human partial length HIPK4 (M1 to V384 residues) expressed in Escherichia coli BL21 at 1 uM by Kinomescan method relative to control
[5] = tested on: Epidermal growth factor receptor (Homo sapiens), P00533 [G719S]; experiment: Binding affinity to human partial length EGFR G719S mutant (R669 to V1011 residues) expressed in Escherichia coli BL21 at 1 uM by Kinomescan method relative to control
[6] = tested on: Epidermal growth factor receptor (Homo sapiens), P00533 [UNDEFINED MUTATION]; experiment: Binding affinity to human partial length EGFR L747-S752del/P753S mutant expressed in Escherichia coli BL21 at 1 uM by Kinomescan method relative to control
[7] = molecular target: Casein kinase I isoform delta (Homo sapiens) (UniProt P48730); experiment: Binding affinity to wild-type human full length CSNK1D (M1 to K409 residues) expressed in Escherichia coli BL21 at 1 uM by Kinomescan method relative to control; procedure, shortened: as §1
[8] = Half life in mouse hepatic microsomes at 1 mg/ml; type: ADME, Liver, microsome
[9] = molecular target: Casein kinase II subunit alpha' (Homo sapiens) (UniProt P19784); experiment: Binding affinity to wild-type human full length CSNK2A2 (M1 to R350 residues) expressed in HEK293 cells at 1 uM by Kinomescan method relative to control; type: cell-based; procedure, shortened: as §1
[10] = tested on: Tyrosine-protein kinase ABL1 (Homo sapiens), P00519 [E255K]; experiment: Binding affinity to human phosphorylated ABL1 E255K mutant (S229 to K512 residues) expressed in HEK293 cells at 1 uM by Kinomescan method relative to control; type: cell-based
[11] = tested on: Tyrosine-protein kinase ABL1 (Homo sapiens), P00519 [Q252H]; experiment: Binding affinity to human non-phosphorylated ABL1 Q252H mutant (S229 to K512 residues) expressed in HEK293 cells at 1 uM by Kinomescan method relative to control; type: cell-based
[12] = molecular target: Dual serine/threonine and tyrosine protein kinase (Homo sapiens) (UniProt Q6XUX3); experiment: Binding affinity to wild-type human full length RIPK5 (M1 to T929 residues) expressed in HEK293 cells at 1 uM by Kinomescan method relative to control; type: cell-based
[13] = molecular target: Phosphatidylinositol 3-kinase catalytic subunit type 3 (Homo sapiens) (UniProt Q8NEB9); experiment: Binding affinity to wild-type human partial length VPS34 (S282 to H879 residues) expressed in HEK293 cells at 1 uM by Kinomescan method relative to control; type: cell-based
[14] = molecular target: Epidermal growth factor receptor (Homo sapiens) (UniProt P00533); experiment: Binding affinity to human partial length EGFR E746-A750del mutant expressed in Escherichia coli BL21 at 1 uM by Kinomescan method relative to control
[15] = molecular target: Serine/threonine-protein kinase PAK 2 (Homo sapiens) (UniProt Q13177); experiment: Binding affinity to wild-type human partial length PAK2 (P151 to R525 residues) expressed in Escherichia coli BL21 at 1 uM by Kinomescan method relative to control
[16] = molecular target: Epidermal growth factor receptor (Homo sapiens) (UniProt P00533); experiment: Binding affinity to human partial length EGFR S752-I759del mutant expressed in Escherichia coli BL21 at 1 uM by Kinomescan method relative to control
[17] = molecular target: High affinity nerve growth factor receptor (Homo sapiens) (UniProt P04629); experiment: Binding affinity to wild-type human partial length TRKA (G475 to G790 residues) expressed in HEK293 cells at 1 uM by Kinomescan method relative to control; type: cell-based
[18] = molecular target: Serine/threonine-protein kinase PLK4 (Homo sapiens, UniProt O00444); experiment: Inhibition of GST-tagged human PLK4 (1 to 836 residues) by Lanthascreen binding assay
[19] = molecular target: Tyrosine-protein kinase BTK (Homo sapiens) (UniProt Q06187); experiment: Binding affinity to wild-type human full length BTK (M1 to S659 residues) expressed in HEK293 cells at 1 uM by Kinomescan method relative to control; type: cell-based
[20] = molecular target: Homeodomain-interacting protein kinase 1 (Homo sapiens) (UniProt Q86Z02); experiment: Binding affinity to wild-type human partial length HIPK1 (M146 to I555 residues) expressed in HEK293 cells at 1 uM by Kinomescan method relative to control; type: cell-based
[21] = molecular target: RAC-alpha serine/threonine-protein kinase (Homo sapiens) (UniProt P31749); experiment: Binding affinity to wild-type human partial length AKT1 expressed in Escherichia coli BL21 at 1 uM by Kinomescan method relative to control
Procedure, shortened: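 Kinome-wide competition binding panel run by an outside provider, with each compound tested at a single concentration. Activity is read against the kinase panel.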

[22] = molecular target: Rho-associated protein kinase 1 (Homo sapiens) (UniProt Q13464); experiment: Binding affinity to wild-type human partial length ROCK1 (M1 to R415 residues) expressed in HEK293 cells at 1 uM by Kinomescan method relative to control; type: cell-based
[23] = tested on: Mast/stem cell growth factor receptor Kit (Homo sapiens), P10721 [D816H]; experiment: Binding affinity to human partial length KIT D816H mutant (I571 to D952 residues) expressed in HEK293 cells at 1 uM by Kinomescan method relative to control; type: cell-based
[24] = molecular target: Rho-associated protein kinase 2 (Homo sapiens) (UniProt O75116); experiment: Binding affinity to wild-type human partial length ROCK2 (M1 to T431 residues) expressed in HEK293 cells at 1 uM by Kinomescan method relative to control; type: cell-based
[25] = molecular target: Protein kinase C theta type (Homo sapiens) (UniProt Q04759); experiment: Binding affinity to wild-type human partial length PRKCQ (L350 to S706 residues) expressed in Escherichia coli BL21 at 1 uM by Kinomescan method relative to control
[26] = molecular target: Cyclin-dependent kinase 11B (Homo sapiens) (UniProt P21127); experiment: Binding affinity to wild-type human partial length CDK11 (M1 to N360 residues) expressed in Escherichia coli BL21 assessed as residual activity at 1000 nM after 1 hr by Kinomescan method relative to control

| Compound | Activity [1] | Activity [2] | Activity [3] | Activity [4] | Activity [5] | Activity [6] | Activity [7] | t1/2 [8] | Activity [9] | Activity [10] | Activity [11] | Activity [12] | Activity [13] | Activity [14] | Activity [15] | Activity [16] | Activity [17] | IC50 [18] | Activity [19] | Activity [20] | other results |
| --- | --- | --- | --- | --- | --- | --- | --- | --- | --- | --- | --- | --- | --- | --- | --- | --- | --- | --- | --- | --- | --- |
| CCC(=O)Nc1ccc(C(=O)Nc2ccc(Nc3ncc4c(n3)N(C)c3ccc(C)cc3C(=O)N4C)cc2)cc1 | 94% | 70% | 68% | 95% | 93% | 87% | 95% | 2.9 min | 83% | 60% | 64% | 68% | 100% | 91% | 99% | 90% | 78% | 0.082 µM | 100% | 67% | Activity [21]: 99%; Activity [22]: 72%; Activity [23]: 72%; Activity [24]: 78%; Activity [25]: 99%; Activity [26]: 100% |
| C=CC(=O)Nc1ccc(C(=O)Nc2ccc(Nc3ncc4c(n3)N(C)c3ccc(C)cc3C(=O)N4C)cc2)cc1 | 100% | 93% | 100% | 95% | 100% | 99% | 86% | 7.5 min | 100% | 77% | 68% | 96% | 99% | 100% | 86% | 96% | 79% | 0.0435 µM | 94% | 87% | Activity [21]: 100%; Activity [22]: 100%; Activity [23]: 83%; Activity [24]: 100%; Activity [25]: 96%; Activity [26]: 100% |
